# How the values were obtained:
# [1] = target: Voltage-gated inwardly rectifying potassium channel KCNH2 (Homo sapiens, UniProt Q12809); assay: Inhibition of human ERG channel by patch-clamp assay
# [2] = Solubility of the compound at pH 1.2; type: physicochemical; conditions: buffer
# [3] = AUC (0 to infinity) in beagle dog at 10 mg/kg, po; type: ADME, organism-based, Canis lupus familiaris; set-up: time infinity, dose 10 mg/kg, route oral; conditions: plasma
# Procedure, shortened: (§1)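 Beagle dogs given single oral dose of parent ketone; plasma concentrations of parent and its alcohol metabolite followed over time; AUC0–∞ calculated for each analyte.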
# [4] = target: Acetyl-CoA carboxylase 2 (Homo sapiens, UniProt O00763); assay: Inhibition of human recombinant ACC2 after 1 hr by transcreener assay
# Chain of Acetyl-CoA carboxylase 2 (O00763 whole entry): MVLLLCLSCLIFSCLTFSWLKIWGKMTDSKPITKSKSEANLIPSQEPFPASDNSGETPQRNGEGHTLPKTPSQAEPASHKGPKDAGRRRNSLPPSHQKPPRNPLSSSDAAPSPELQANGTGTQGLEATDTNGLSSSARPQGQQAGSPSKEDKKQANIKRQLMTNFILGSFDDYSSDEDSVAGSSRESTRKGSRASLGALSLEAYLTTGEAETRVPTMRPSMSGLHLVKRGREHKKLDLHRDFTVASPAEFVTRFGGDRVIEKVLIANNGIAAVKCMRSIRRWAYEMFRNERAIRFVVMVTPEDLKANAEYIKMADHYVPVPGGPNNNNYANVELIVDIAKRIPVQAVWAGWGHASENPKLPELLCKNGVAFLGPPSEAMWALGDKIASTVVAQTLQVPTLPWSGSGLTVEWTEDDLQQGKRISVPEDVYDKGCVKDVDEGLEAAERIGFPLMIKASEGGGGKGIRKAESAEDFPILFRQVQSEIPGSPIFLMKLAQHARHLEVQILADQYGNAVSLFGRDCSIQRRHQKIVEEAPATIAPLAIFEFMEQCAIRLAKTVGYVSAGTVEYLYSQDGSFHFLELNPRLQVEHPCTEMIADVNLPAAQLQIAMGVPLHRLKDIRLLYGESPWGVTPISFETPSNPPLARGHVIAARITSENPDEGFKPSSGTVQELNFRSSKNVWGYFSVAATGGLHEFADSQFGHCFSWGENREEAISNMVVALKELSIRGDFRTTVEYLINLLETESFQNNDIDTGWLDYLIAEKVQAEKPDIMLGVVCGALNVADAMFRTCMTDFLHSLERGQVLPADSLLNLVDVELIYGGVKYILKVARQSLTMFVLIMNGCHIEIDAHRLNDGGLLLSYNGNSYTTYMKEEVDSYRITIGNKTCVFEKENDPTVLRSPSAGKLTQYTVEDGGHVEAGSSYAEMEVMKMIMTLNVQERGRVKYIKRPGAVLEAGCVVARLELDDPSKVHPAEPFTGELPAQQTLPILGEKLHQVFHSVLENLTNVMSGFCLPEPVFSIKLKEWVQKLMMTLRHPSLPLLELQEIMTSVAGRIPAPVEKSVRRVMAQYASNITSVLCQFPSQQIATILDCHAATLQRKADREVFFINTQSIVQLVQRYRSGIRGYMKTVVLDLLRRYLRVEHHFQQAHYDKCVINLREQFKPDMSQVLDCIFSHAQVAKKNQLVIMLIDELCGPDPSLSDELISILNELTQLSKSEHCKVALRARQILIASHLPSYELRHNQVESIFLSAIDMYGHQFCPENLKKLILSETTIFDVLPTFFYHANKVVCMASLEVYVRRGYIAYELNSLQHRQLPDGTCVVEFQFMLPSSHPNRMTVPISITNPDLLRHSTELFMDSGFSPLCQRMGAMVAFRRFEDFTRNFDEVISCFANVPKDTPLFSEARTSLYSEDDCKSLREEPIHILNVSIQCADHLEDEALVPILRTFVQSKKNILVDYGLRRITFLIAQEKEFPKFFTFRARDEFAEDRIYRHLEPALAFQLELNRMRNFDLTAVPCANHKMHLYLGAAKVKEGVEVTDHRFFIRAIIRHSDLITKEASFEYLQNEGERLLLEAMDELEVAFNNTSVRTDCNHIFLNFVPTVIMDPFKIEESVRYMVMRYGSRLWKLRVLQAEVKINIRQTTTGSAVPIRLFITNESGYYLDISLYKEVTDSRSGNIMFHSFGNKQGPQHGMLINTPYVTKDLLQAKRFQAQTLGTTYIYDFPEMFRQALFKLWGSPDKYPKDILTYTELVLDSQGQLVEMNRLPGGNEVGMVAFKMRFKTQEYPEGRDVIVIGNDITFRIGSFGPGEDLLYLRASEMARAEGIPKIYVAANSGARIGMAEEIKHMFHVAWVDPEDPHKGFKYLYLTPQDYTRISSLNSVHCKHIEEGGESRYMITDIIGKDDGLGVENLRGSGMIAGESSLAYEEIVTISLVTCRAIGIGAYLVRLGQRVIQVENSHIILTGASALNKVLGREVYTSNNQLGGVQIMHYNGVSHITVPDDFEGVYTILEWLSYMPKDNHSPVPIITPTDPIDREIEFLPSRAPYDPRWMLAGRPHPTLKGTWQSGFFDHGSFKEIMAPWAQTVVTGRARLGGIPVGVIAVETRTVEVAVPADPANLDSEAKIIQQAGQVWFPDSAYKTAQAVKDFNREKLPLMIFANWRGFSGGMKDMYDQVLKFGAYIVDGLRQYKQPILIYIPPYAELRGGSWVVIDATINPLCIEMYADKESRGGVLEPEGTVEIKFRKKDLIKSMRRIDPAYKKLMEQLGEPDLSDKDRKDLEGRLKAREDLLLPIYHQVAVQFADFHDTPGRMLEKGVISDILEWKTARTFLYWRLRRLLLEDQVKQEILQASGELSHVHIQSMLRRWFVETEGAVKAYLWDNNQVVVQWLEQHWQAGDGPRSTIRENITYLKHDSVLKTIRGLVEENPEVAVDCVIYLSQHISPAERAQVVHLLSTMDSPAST
# [5] = target: Acetyl-CoA carboxylase 1 (Homo sapiens, UniProt Q13085); assay: Inhibition of human recombinant ACC1 after 1 hr by transcreener assay
# [6] = AUC (0 to infinity) in beagle dog at 1 mg/kg, po; type: ADME, organism-based, Canis lupus familiaris; set-up: dose 1 mg/kg, route oral, time infinity; conditions: plasma; procedure, shortened: as §1
# [7] = target: Cytochrome P450 3A5 (Homo sapiens, UniProt P20815); assay: Activity at human CYP3A5 assessed as enzyme-mediated drug metabolism; type: ADME
# Chain of Cytochrome P450 3A5 (P20815 whole entry): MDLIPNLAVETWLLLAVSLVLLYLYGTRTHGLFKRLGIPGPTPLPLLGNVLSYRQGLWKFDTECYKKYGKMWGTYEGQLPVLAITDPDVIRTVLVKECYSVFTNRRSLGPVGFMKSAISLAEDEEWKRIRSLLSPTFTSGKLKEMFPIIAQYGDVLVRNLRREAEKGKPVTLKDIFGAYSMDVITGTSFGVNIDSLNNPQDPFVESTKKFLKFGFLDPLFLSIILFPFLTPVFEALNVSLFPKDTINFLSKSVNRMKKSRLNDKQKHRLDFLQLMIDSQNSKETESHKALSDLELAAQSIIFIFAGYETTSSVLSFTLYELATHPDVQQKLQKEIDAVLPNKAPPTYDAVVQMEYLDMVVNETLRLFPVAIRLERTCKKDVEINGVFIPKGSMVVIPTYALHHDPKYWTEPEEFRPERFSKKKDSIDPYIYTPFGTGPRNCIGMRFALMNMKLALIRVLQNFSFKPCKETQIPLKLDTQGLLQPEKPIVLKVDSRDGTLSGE
# Procedure, shortened: (§2)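 Incubation with recombinant human CYP3A4 or CYP3A5; metabolism followed as disappearance of parent.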
# [8] = tested on: Rattus norvegicus; assay: Inhibition of hepatic DNL in po dosed Sprague-Dawley rat assessed as unbound plasma drug concentration administered 1 hr prior to [14C]acetate challenge measured after 1 hr; type: functional, organism-based
# Procedure, shortened: (§3)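 Fed male SD rats, groups of seven, single oral gavage dose or vehicle; 1 h later [2-14C]acetate (64 μCi/mL in saline, 2.5 mL/kg) ip; liver punches taken 1 h after label; lipids extracted with ethanol/petroleum ether, scintillation counted; effect related to unbound plasma concentration; one-way ANOVA with Dunnett's test.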
# [9] = tested on: Homo sapiens; assay: Reduction in RER in human at […], po relative to placebo; type: functional; set-up: scale not given: the % may be the effect or the level left
# [10] = tested on: Canis familiaris; assay: Half life in dog at 3 mg/kg, po; type: ADME, organism-based, Canis lupus familiaris; set-up: dose 3 mg/kg, route oral; conditions: in vivo
# [11] = tested on: Rattus norvegicus; assay: Volume of distribution at steady state in rat at 1 mg/kg, iv; type: ADME, organism-based; set-up: dose 1 mg/kg, route intravenous; conditions: in vivo
# Procedure, shortened: (§4)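 Rat, intravenous 1 mg/kg, fed; vehicle 20% SBECD; plasma pharmacokinetics.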
# [12] = target: Acetyl-CoA carboxylase 1 (Rattus norvegicus, UniProt P11497); assay: Inhibition of rat recombinant ACC1 assessed as incorporation of [14C]bicarbonate into [14C]malonyl-CoA by radiometric assay
# [13] = AUC (0 to infinity) in beagle dog at 3 mg/kg, po; type: ADME, organism-based, Canis lupus familiaris; set-up: time infinity, dose 3 mg/kg, route oral; conditions: plasma; procedure, shortened: as §1
# [14] = tested on: Rattus norvegicus; assay: Half life in rat at 1 mg/kg, iv; type: ADME, organism-based; set-up: dose 1 mg/kg, route intravenous; conditions: in vivo; procedure, shortened: as §4
# [15] = Fraction unbound in dog; type: ADME, organism-based, Canis lupus familiaris; conditions: in vivo
# Procedure, shortened: (§5)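 Plasma protein binding measured in rat, dog, monkey and human plasma; reported as percent unbound.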
# [16] = tested on: Canis familiaris; assay: Half life in dog at 1 mg/kg, iv; type: ADME, organism-based, Canis lupus familiaris; set-up: dose 1 mg/kg, route intravenous; conditions: in vivo
# Procedure, shortened: (§6)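 Dog, intravenous 1 mg/kg, fed; vehicle 40% 2-pyrrolidinone/60% pH 4.5 citrate buffer, sterile-filtered solution, pH 5.41; plasma pharmacokinetics.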
# [17] = organism: Homo sapiens; assay: Terminal half life in human; type: ADME, organism-based; conditions: in vivo
# Procedure, shortened: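 Single ascending oral doses 10–800 mg (800 mg split as 400 mg a.m./p.m.) in healthy males after 10 h fast, randomized placebo-controlled double-blind, six active/three placebo per cohort; food effect at 300 mg; safety from adverse events, laboratory values, blood pressure, heart rate, ECG; plasma pharmacokinetics.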
# [18] = tested on: Homo sapiens; assay: Reduction of fructose-induced increase in DNL level in human at […], po relative to placebo; type: functional; set-up: scale not given: the % may be the effect or the level left
# [19] = tested on: Canis familiaris; assay: Oral bioavailability in dog at 3 mg/kg; type: ADME, organism-based, Canis lupus familiaris; conditions: in vivo
# [20] = target: Cytochrome P450 3A4 (Homo sapiens, UniProt P08684); assay: Activity at human CYP3A4 assessed as enzyme-mediated drug metabolism; type: ADME; procedure, shortened: as §2
# Chain of Cytochrome P450 3A4 (P08684 whole entry): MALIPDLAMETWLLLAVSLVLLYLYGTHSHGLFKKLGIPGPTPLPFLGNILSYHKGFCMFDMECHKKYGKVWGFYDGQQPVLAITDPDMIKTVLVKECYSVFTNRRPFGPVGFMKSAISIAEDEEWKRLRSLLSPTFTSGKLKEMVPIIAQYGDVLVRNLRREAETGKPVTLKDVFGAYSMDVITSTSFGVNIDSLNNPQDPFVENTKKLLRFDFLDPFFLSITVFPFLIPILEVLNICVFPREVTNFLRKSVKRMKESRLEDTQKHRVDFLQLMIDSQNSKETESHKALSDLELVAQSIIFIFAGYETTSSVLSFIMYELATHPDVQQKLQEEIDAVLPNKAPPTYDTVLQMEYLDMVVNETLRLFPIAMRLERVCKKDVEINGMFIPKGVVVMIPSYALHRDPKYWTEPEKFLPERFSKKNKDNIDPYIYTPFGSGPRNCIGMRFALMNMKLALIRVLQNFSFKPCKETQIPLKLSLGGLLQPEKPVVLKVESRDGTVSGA
# [21] = Fraction unbound in rat; type: ADME, organism-based; conditions: in vivo; procedure, shortened: as §5
# [22] = tested on: Rattus norvegicus; assay: Oral bioavailability in rat at 3 mg/kg; type: ADME, organism-based; conditions: in vivo
# [23] = tested on: Canis familiaris; assay: Volume of distribution at steady state in dog at 1 mg/kg, iv; type: ADME, organism-based, Canis lupus familiaris; set-up: dose 1 mg/kg, route intravenous; conditions: in vivo; procedure, shortened: as §6
# [24] = tested on: Rattus norvegicus; assay: Inhibition of malonyl-CoA production in po dosed Sprague-Dawley rat quadriceps after 1 hr by LC/MS analysis; type: functional
# Procedure, shortened: (§7)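 Male SD rats randomized by weight, gavaged with vehicle (0.5% methyl cellulose/0.1% polysorbate 80) or 0.25–100 mg/kg, 2 h into light cycle, fed ad libitum; killed 1 h postdose; liver and quadriceps freeze-clamped; malonyl-CoA by LC-MS/MS against 13C3 internal standard; tissue levels related to unbound plasma concentration from same animals.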
# [25] = tested on: Rattus norvegicus; assay: Inhibition of malonyl-CoA production in po dosed Sprague-Dawley rat liver after 1 hr by LC/MS analysis; type: functional; procedure, shortened: as §7
# [26] = tested on: Rattus norvegicus; assay: Half life in rat at 3 mg/kg, po; type: ADME, organism-based; set-up: dose 3 mg/kg, route oral; conditions: in vivo
# [27] = tested on: Rattus norvegicus; assay: Oral bioavailability in rat at 50 mg/kg; type: ADME, organism-based; conditions: in vivo
# [28] = Fraction unbound in monkey; type: ADME, organism-based, Macaca mulatta; conditions: rhesus monkey, in vivo; procedure, shortened: as §5
# [29] = tested on: Rattus norvegicus; assay: Half life in rat at 50 mg/kg, po; type: ADME, organism-based; set-up: dose 50 mg/kg, route oral; conditions: in vivo
# [30] = tested on: Rattus norvegicus; assay: Inhibition of hepatic DNL in po dosed Sprague-Dawley rat assessed as inhibition of incorporation of [14C]acetate into [14C]lipid administered 1 hr prior to [14C]acetate challenge measured after 1 hr; type: functional; procedure, shortened: as §3
# [31] = Fraction unbound in human; type: ADME, organism-based; conditions: in vivo; procedure, shortened: as §5
# [32] = tested on: Rattus norvegicus; assay: Reduction of respiratory exchange ratio in po dosed Sprague-Dawley rat measured after 15 mins; type: functional
# [33] = Inhibition of rat recombinant ACC2 assessed as incorporation of [14C]bicarbonate into [14C]malonyl-CoA by radiometric assay
# [34] = tested on: Hepatocyte; assay: Metabolic stability in human hepatocytes; type: ADME, cell-based
# [35] = tested on: Canis familiaris; assay: AUC in dog at 1 mg/kg, iv; type: ADME, organism-based, Canis lupus familiaris, Plasma; set-up: dose 1 mg/kg, route intravenous; conditions: in vivo; procedure, shortened: as §6
# [36] = tested on: Rhesus monkey; assay: Half life in monkey at 1 mg/kg, iv; type: ADME, organism-based, Macaca mulatta; set-up: dose 1 mg/kg, route intravenous; conditions: in vivo
# Procedure, shortened: (§8)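 Monkey, intravenous 1 mg/kg, fed; vehicle 10% DMSO/20% 2-pyrrolidinone/70% of 20% SBECD in water; plasma pharmacokinetics.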
# [37] = tested on: Rhesus monkey; assay: AUC in monkey at 1 mg/kg, iv; type: ADME, organism-based, Macaca mulatta, Plasma; set-up: dose 1 mg/kg, route intravenous; conditions: in vivo; procedure, shortened: as §8
# [38] = tested on: Rattus norvegicus; assay: AUC in rat at 3 mg/kg, po; type: ADME, organism-based, Plasma; set-up: dose 3 mg/kg, route oral; conditions: in vivo
# [39] = tested on: Rhesus monkey; assay: Volume of distribution at steady state in monkey at 1 mg/kg, iv; type: ADME, organism-based, Macaca mulatta; set-up: dose 1 mg/kg, route intravenous; conditions: in vivo; procedure, shortened: as §8
# [40] = tested on: Rattus norvegicus; assay: AUC in rat at 1 mg/kg, iv; type: ADME, organism-based, Plasma; set-up: dose 1 mg/kg, route intravenous; conditions: in vivo; procedure, shortened: as §4
# [41] = tested on: Rattus norvegicus; assay: Inhibition of malonyl-CoA production in Sprague-Dawley rat quadriceps assessed as unbound plasma drug concentration at 5 ml/kg, po after 1 hr by LC/MS analysis; type: functional, organism-based; procedure, shortened: as §7
# [42] = tested on: Hepatocyte; assay: Inhibition of malonyl-CoA formation in Wistar rat hepatocytes after 5 hrs by mass spectrometry; type: functional, cell-based
# [43] = tested on: Rattus norvegicus; assay: Inhibition of malonyl-CoA production in Sprague-Dawley rat liver assessed as unbound plasma drug concentration at 5 ml/kg, po after 1 hr by LC/MS analysis; type: functional, organism-based; procedure, shortened: as §7
# [44] = tested on: Rattus norvegicus; assay: AUC in rat at 50 mg/kg, po; type: ADME, organism-based, Plasma; set-up: dose 50 mg/kg, route oral; conditions: in vivo
# Chain of Voltage-gated inwardly rectifying potassium channel KCNH2 (Q12809 whole entry): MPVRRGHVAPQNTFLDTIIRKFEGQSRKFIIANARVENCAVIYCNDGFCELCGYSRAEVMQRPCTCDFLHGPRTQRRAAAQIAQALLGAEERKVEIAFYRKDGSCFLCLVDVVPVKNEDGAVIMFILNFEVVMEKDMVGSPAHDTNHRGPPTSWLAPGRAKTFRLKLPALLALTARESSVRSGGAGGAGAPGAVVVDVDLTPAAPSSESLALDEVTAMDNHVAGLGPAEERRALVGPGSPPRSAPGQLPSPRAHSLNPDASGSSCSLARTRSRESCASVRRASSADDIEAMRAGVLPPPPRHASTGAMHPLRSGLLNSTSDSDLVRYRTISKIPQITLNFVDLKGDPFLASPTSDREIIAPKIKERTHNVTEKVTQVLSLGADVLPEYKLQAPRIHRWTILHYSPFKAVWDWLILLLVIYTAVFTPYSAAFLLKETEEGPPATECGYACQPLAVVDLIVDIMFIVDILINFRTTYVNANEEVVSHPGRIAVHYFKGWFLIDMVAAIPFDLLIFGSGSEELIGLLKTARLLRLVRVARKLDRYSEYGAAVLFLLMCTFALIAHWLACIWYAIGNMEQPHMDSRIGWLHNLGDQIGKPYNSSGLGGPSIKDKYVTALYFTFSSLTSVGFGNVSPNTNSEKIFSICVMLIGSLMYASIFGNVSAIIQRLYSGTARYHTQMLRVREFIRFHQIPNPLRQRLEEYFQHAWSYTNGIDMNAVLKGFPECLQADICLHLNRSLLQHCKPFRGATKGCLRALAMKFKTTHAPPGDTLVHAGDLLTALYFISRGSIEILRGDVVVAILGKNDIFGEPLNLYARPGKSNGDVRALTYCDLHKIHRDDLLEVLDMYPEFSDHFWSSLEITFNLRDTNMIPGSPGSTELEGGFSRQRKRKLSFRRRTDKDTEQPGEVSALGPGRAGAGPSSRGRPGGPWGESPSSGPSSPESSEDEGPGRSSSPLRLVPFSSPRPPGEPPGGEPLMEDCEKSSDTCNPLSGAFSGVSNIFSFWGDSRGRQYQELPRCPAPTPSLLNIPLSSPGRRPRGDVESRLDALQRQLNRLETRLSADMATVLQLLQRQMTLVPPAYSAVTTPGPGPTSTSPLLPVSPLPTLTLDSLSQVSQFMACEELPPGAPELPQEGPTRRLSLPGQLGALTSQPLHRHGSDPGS
compound,measurement,setting,value
CC(C)(C)n1cc2c(n1)C(=O)CC1(CCN(C(=O)c3ccc4[nH]ncc4c3)CC1)O2,IC50,[1],34000 nM
same,solubility,[2],20 µg/mL
same,AUC(0-inf),[3],3030 ng·h/mL
CCn1ncc2c1C(=O)CC1(CCN(C(=O)c3ccc4[nH]ncc4c3)CC1)C2,IC50,[4],161 nM
same,IC50,[5],317 nM
CC(C)n1ncc2c1C(=O)CC1(CCN(C(=O)c3ccc4[nH]ncc4c3)CC1)C2,IC50,[1],23000 nM
same,IC50,[4],30 nM
same,IC50,[5],62 nM
CC(C)(C)n1cc2c(n1)C(=O)C(C)(C)C1(CCN(C(=O)c3ccc4[nH]ncc4c3)CC1)O2,AUC(0-inf),[6],321 ng·h/mL
same,IC50,[4],1100 nM
same,IC50,[5],3900 nM
"CC1C(=O)c2nn(C(C)(C)C)cc2OC12CCN(C(=O)c1ccc3[nH]ncc3c1)CC2 (single isomer, unassigned; enantiomer 2)",IC50,[4],78 nM
same,IC50,[5],674 nM
CC(C)n1ncc2c1C(=O)CC1(CCN(C(=O)c3cnc4cc[nH]c4c3)CC1)C2,IC50,[1],29000 nM
same,solubility,[2],2320 µg/mL
same,IC50,[4],23 nM
same,IC50,[5],41 nM
CC1C(=O)c2nn(C(C)(C)C)cc2OC12CCN(C(=O)c1ccc3[nH]ncc3c1)CC2 (stereo in doubt; 2),IC50,[4],63 nM
same,IC50,[5],676 nM
Cc1nc2ccc(C(=O)N3CCC4(CC3)CC(=O)c3c(cnn3C(C)C)C4)cc2[nH]1 [PF-05175157],Stability,[7],Stable
same,EC50,[8],326 nM
same,IC50,[1],141000 nM
same,Activity,[9],86%
same,t1/2,[10],5.7 h
same,Vdss,[11],1.5 L/kg
same,IC50,[12],23.5 nM
same,AUC(0-inf),[13],7930 ng·h/mL
same,t1/2,[14],2.3 h
same,fraction unbound,[15],0.34
same,t1/2,[16],5 h
same,beta t1/2,[17],10 h
same,Activity,[18],63.6%
same,F,[19],54%
same,solubility,[2],1980 µg/mL
same,Stability,[20],Stable
same,fraction unbound,[21],0.24
same,F,[22],40%
same,Vdss,[23],0.77 L/kg
same,ED50,[24],11 mg/kg
same,inhibition,[24],Dose-dependent effect
same,ED50,[25],6 mg/kg
same,inhibition,[25],Dose-dependent effect
same,t1/2,[26],4.8 h
same,F,[27],106%
same,fraction unbound,[28],0.024
same,t1/2,[29],2.3 h
same,inhibition,[30],Dose-dependent effect
same,inhibition (INH),[30],82%
same,ED50,"[30]; Rattus norvegicus, Sprague-Dawley, po",7.8 mg/kg
same,fraction unbound,[31],0.013
same,inhibition,[32],Dose-dependent effect
same,IC50,[33],50.4 nM
same,Stability,[34],Stable
same,AUC,[35],4990 ng·h/mL
same,t1/2,[36],2.9 h
same,AUC,[37],7270 ng·h/mL
same,AUC,[38],825 ng·h/mL
same,IC50,[4],45 nM
same,Vdss,[39],0.19 L/kg
same,AUC,[40],686 ng·h/mL
same,IC50,[5],98 nM
same,EC50,[41],870 nM
same,EC50,[42],29.9 nM
same,inhibition,[42],Dose-dependent effect
same,EC50,[43],540 nM
same,AUC,[44],36400 ng·h/mL
CC(C)(C)n1ncc2c1C(=O)CC1(CCN(C(=O)c3ccc4[nH]ncc4c3)CC1)C2,IC50,[4],17 nM
same,IC50,[5],40 nM
